The chains are these.
B1: tRNA (parent)
chain: GUUCCGUUGGCGUAAUGGUAACGCGUCUCCCUCCUAAGGAGAAGACUGCGGGUUCGAGUCCCGUACGGAACG

Fewer inactive variants are shown than the library holds.

In the data set the parent is B1. Description: yeast fitness relative to wild type (ratio to wild type); higher = fitter; tRNA-Arg(CCU), competitive growth, 37 C, YPD. Put shortly: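 Start and end populations of a pooled competition were compared by 100-nucleotide paired-end sequencing of gene amplicons. The Saccharomyces cerevisiae strains carried tRNA-Arg(CCU) gene variants at the native genomic locus, synthesised with a 3% per-site mutation rate at 69 sites, and competed in YPD at 37°C for 24 hours in six parallel replicates. Darwinian fitness relative to wild type was based on the change in genotype frequencies. Genotypes required ≥ 100 starting reads, and estimates < 0.5 were set to 0.5.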
Regarding GUUCCGUUGGCGUAAUGGUAACGCGUCUCCAUCCUAAGGAGAGGACUGCGGGUUCGAGUCCCGUACGGAACG [C31A A43G], the yeast fitness was 0.897.

GUUCCGUUGGCGUAAUGGUAACGCGUCUCCAUCCUAAGGAGAUGACUGCGGGUUCGAGUCCCGUACGGAACG [C31A A43U]: the yeast fitness came to 0.94.

In the case of GUUCCGUUGGCGUAAUGGUAACGCGUCUCCAUCCUAAGGAGAAGGCUGCGGAUUAGAGUCCCGUACGGAACG [C31A A45G G52A C55A], the yeast fitness was at most 0.5.

For the variant GUUCCGUUGGCGUAAUGGUAACGCGUCUCCAUCCUAAGGAGCAGAGUGCGGGUUCGAGUCCCGUACGGAACG [C31A A42C C46G], the yeast fitness was 0.959.

Regarding GUUCCGUUGGCGUAAUGGUAACGCGUCUCCAUCCUAAGGCGAAGACUGCGGGUUCGAGUCCCGUACGGAACG [C31A A40C], the yeast fitness turned out to be 0.775.

Turning to GUUCCGUUGGCGUAAUGGUAACGCGUCUCCAUUCUAAGGAGAAGACUGUGGGUUCGAGUCCCGUACGGAACG [C31A C33U C49U], the yeast fitness was at most 0.5.

As for GUUCCGUUGGCGUAAUGGUAACGCGUCUCCAUCCUAAGGAGAAGACUGCGGGUUCGAGUCCAGUACGGACCG [C31A C62A A70C], the yeast fitness amounted to 0.548.

Turning to GUUCCGUUGGCGUAAUGGUAACGCGUCUCCAUCCUUAGGAGAAGACUGCGGGUUCGAGUCCCGUACGGAACG [C31A A36U], the yeast fitness was 0.705.

GUUCCGUUGGCGUAAUGGUAACGCGUCUCCAUCAUAAGGAGAAGACUGCGGGUUCGAGUCCCGUACGGAACG [C31A C34A]: the yeast fitness was determined as 0.603.

Turning to GUUCCGUUGGCGUAAUGGUAACGCGUCUCCAUGCUUAGGAGAAGACUGCGGGUUCGAGUCCCGUACGGAACG [C31A C33G A36U], the yeast fitness is 0.676.

As for GUUCCGUUGGCGUAAUGGUAACGCGUCUCCAUCCUAAAGAGAAGAUUGCGGGUUCGAGUCCCGUACGGAACG [C31A G38A C46U], the yeast fitness is at most 0.5.

With GUUCCGUUGGCGUAAUGGUAACGCGUCUCCAUGCUUAGGAGAAGACUGCGGGUUCGAGUCCCGUAUGGAACG [C31A C33G A36U C66U], the yeast fitness is at most 0.5.

Regarding GUUCCGUUGGCGUAAUGGUAACGCGUCUCCAUGCUUAGGAGAAGACUGCGGGUCCGAGUCCCGUACGGAACG [C31A C33G A36U U54C], the yeast fitness is at most 0.5.

For the variant GUUCCGUUGGCGUAAUGGUAACGCGUCUCCAUCCUAAGGAGAAGAAUGCGGGUUCGAGUCCCGUUCGGAACG [C31A C46A A65U], the yeast fitness is at most 0.5.

Turning to GUUCCGUUGGCGUAAUGGUAACGCGUCUCCAUCCUAAGGAGAAGACUGCGGGUUCGAGUCCCGUCCUGAACG [C31A A65C G67U], the yeast fitness was at most 0.5.

For the variant GUUCCGUUGGCGUAAUGGUAACGCGUCUCCAUCCUAAGGAGAAGACUGCGGGUUCGAGUCCCGUACGGUACG [C31A A69U], the yeast fitness was found to be 0.856.

As to GUUCCGUUGGCGUAAUGGUAACGCGUCUCCAUCCUAAGGAGAAGACUGCGGGUUCGAGUCCCGUACGGCACG [C31A A69C], the yeast fitness was determined as 0.949.

GUUCCGUUGGCGUAAUGGUAACGCGUCUCCAUCCUAAGGAGGGGACUGCGGGUUCGAGUCCCGUACGCAACG [C31A A42G A43G G68C]: the yeast fitness stood at 0.52.

Take GUUCCGUUGGCGUAAUGGUAACGCGUCUCCAUCCUAAGGAGAAGACUGCGGGUUCGAGUCCUGUACGGAACG [C31A C62U]: the yeast fitness was 0.944.

Consider GUUCCGUUGGCGUAAUGGUAACGCGUCUCCAUCCUAAGGAGAAGACUGCGGGUUCGAGUCCGGUACGGAACG [C31A C62G], for which the yeast fitness turned out to be 0.651.

Take GUUCCGUUGGCGUAAUGGUAACGCGUCUCCAUCCUAGGGAGAAGACUGUGGGUUUGGGUCCCGUACGGAACG [C31A A37G C49U C55U A57G]: the yeast fitness is at most 0.5.

As for GUUCCGUUGGCGUAAUGGUAACGCGUCUCCAUCCUAAGGAGAAGCCUGCGGGUUCGAGUCCUAAACGGAACG [C31A A45C C62U G63A U64A], the yeast fitness was determined as 0.521.

GUUCCGUUGGCGUAAUGGUAACGCGUCUCCAUCCUAAGGAGAAGACUGCGGGUUCGAGUCCGGUACGCAACG [C31A C62G G68C]: the yeast fitness is at most 0.5.

Take GUUCCGUUGGCGUAAUGGUAACGCGUCUCCAUCCUAAGGAGACGACUGCGGGUUCGAGUCCUGUACGGAACG [C31A A43C C62U]: the yeast fitness was determined as 0.998.

Consider GUUCCGUUGGCGUAAUGGUAACGCGUCUCCAUCCUAAGGAGAAGACUGCGGGUUCGAGUCGCAUACGGAACG [C31A C61G G63A], for which the yeast fitness is at most 0.5.

Turning to GUUCCGUUGGCGUAAUGGUAACGCGUCUCCAUCCUAAGGAGAGGACUGCAGGUUCGUGUCCCGUACGGAACG [C31A A43G G50A A57U], the yeast fitness stood at 0.768.

Consider GUUCCGUUGGCGUAAUGGUAACGCGUCUCCAUCCUAAGAAGAAGACUGCGGGUUCGAGUCCCGUACGGAACG [C31A G39A], for which the yeast fitness is 0.777.

Turning to GUUCCGUUGGCGUAAUGGUAACGCGUCUCCAUCCUAAGGAGAAAACUGCGGGUUCGAGUCCCGUACGGAACG [C31A G44A], the yeast fitness came to 0.792.

For GUUCCGUUGGCGUAAUGGUAACGCGUCUCCAUCCUAAGGAGAAAACUGCGGGUUCGCGUCCAGUACGCAACG [C31A G44A A57C C62A G68C], the yeast fitness worked out at 0.559.

For the variant GUUCCGUUGGCGUAAUGGUAACGCGUCUCCAUCCUAAGGAGAAAACUGCGGGUUCGCGUCCCGUACGCAACG [C31A G44A A57C G68C], the yeast fitness was 0.753.

Regarding GUUCCGUUGGCGUAAUGGUAACGCGUCUCCAUCCUAACGAGAAGACUGCGGGUUCGAGUCCCGUACGGAACG [C31A G38C], the yeast fitness came out at 0.749.

As to GUUCCGUUGGCGUAAUGGUAACGCGUCUCCAUCCUAAGGCGAAGACUGCGGGUUCGAGUCCUGUACGGAACG [C31A A40C C62U], the yeast fitness was determined as 0.532.

In the case of GUUCCGUUGGCGUAAUGGUAACGCGUCUCCAUCCUAAGGAGAAGACUGCGGGUUAGAGUCCCGUACAGAACG [C31A C55A G67A], the yeast fitness is at most 0.5.

Regarding GUUCCGUUGGCGUAAUGGUAACGCGUCUCCAUCGUAAGGAGACGACCGCGGGUUCGAGUCUCGUACGGAACG [C31A C34G A43C U47C C61U], the yeast fitness is at most 0.5.

In the case of GUUCCGUUGGCGUAAUGGUAACGCGUCUCCAUCCUAAGGAGAAGACUGCGGGUUCGGGUCUCGUACGGAACG [C31A A57G C61U], the yeast fitness was at most 0.5.

In the case of GUUCCGUUGGCGUAAUGGUAACGCGUCUCCAUCCUAAGGAGAAGACUGCGGGUUCGAGUCACGUACGGAACG [C31A C61A], the yeast fitness was at most 0.5.

Regarding GUUCCGUUGGCGUAAUGGUAACGCGUCUCCAUCCUAAGGAGAAGACUGCGGGUUCGAGUCGCGUACGGAACG [C31A C61G], the yeast fitness stood at 0.812.

As for GUUCCGUUGGCGUAAUGGUAACGCGUCUCCAUCCUAAGGAGAAGACUGCGGGUUCGAGUCUCGUACGGAACG [C31A C61U], the yeast fitness was 0.845.

Values taken from the RNAGym collection of RNA variant scans (doi:10.1126/science.aae0568).
